High-throughput results: PubChem BioAssay, several laboratories
This is one part of a sample in which hits are shown more often than they occur.
XiGFP reactiv: X-chromosome reactivation activator; AID 743238; activation, % at 7.58 µM; XiGFP mouse fibroblasts, % GFP-positive cells imaging, 3 d; cells co-treated with 5-aza-dC sensitizer; scaled so ellipticine positive control = 100%; 360,000 tested, 0.055% active;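 active means mean normalized replicate activation at least 10% and every replicate at or above 10%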
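Schedule: 3 d treatment, 15 min room-temperature fixation; system: 68-5-11 XiGFP fibroblast line; buffer or medium: DMEM plus 5-aza-dC sensitizer; control set: ellipticine 6 µM positive control; compound: one concentration, pinned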
Myeloid diff MLP: promotes myeloid progenitor differentiation; ER-HoxA9 myeloid progenitors, lysozyme-GFP differentiation, flow cytometry; calls only at 10 µM; 360,000 tested, 1% active; AID 624256;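 active means normalized GFP-positive differentiation at or above the plate's own cutoff, the solvent-only control mean plus 3 SD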;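 further: cells exposed to compound for four days before flow analysis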
ABCB6 inh MLPCN: human ABCB6 transporter inhibition | 360,000 tested, 0.19% active | fluorescence ratio to DMSO, % at 10 µM | K562-ABCB6 porphyrin accumulation, flow cytometry, 1 h; hits give low values | Q9NP58 | AID 602162;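 active means fluorescence ratio to DMSO below 75%, the collection mean minus 3 SD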;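 further: signal is porphyrin accumulated inside mitochondria; lower ratio means ABCB6 inhibition with less porphyrin fluorescence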
Myeloid diff CP1: promotes myeloid progenitor differentiation; 2,300 tested, 2% active; calls only; shares compounds with Myeloid diff MLP; ER-HoxA9 myeloid progenitors, GFP/Mac1 double-positive flow;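 active means share of green or green-and-red cells above 9 and 9% in run 1 or 4 and 3% in run 2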
GFP autofluor: compound fluorescence in myeloid differentiation counter-screen; AID 651707; shares compounds with Myeloid diff MLP; fluorescence response, % (test concentration not listed); 2,300 tested, 7.4% active; ER-HoxA9 myeloid progenitors, no estrogen, GFP autofluorescence flow cytometry; vehicle wells 0%, positive control 100%;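 active means over 5% cells positive for green fluorescent reporter, or over 2% positive for both it and APC stain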
Numbers stand for hits; 0 = inactive; ? = inconclusive; - = no result shown; + = active, no number; ! = not active in a repeat.

SMILES	XiGFP reactiv	Myeloid diff MLP	ABCB6 inh MLPCN	Myeloid diff CP1	GFP autofluor
O=C(O)c1ccc(CSc2n[nH]c(-c3ccco3)n2)cc1	-	0	0	-	-
CO[C@H](CN(C)Cc1cc(F)ccc1F)[C@H](C)CN([C@H](C)CO)S(=O)(=O)c1ccc(Cl)cc1	0	-	-	-	-
Cc1ccc(-c2ccc(C(=O)O)c(C)n2)cc1	0	0	0	-	-
O=C(Cc1cc(=O)[nH][nH]1)N/N=C/c1ccccc1Cl	0	-	-	-	-
CN(C)C(=O)c1cccc(-c2ccc3c(c2)[C@H]2[C@H](CCN2C(=O)c2ccncc2)[C@H](CO)N3C)c1	0	-	-	-	-
O=C(Cc1ccccc1)N/N=C/c1ccc([N+](=O)[O-])s1	-	+	0	0	0
O=C(NCCCNCc1ccccc1)c1ccccn1	0	+!	0	0	0
Cc1ccc(S(=O)(=O)Nc2ccc3c(c2)C(=O)N([C@H](C)CO)C[C@H](C)[C@@H](CN(C)Cc2ccc(Cl)c(Cl)c2)OCCCC[C@H](C)O3)cc1	0	-	-	-	-
COc1cccc(NC(=O)CN2C(=O)c3cccnc3Oc3ccc(Cl)cc32)c1	0	0	0	-	-
C=CCNC(=O)C1CCN(S(=O)(=O)CC)CC1	-	0	0	-	-
O=C(c1ccc(-c2ccc([N+](=O)[O-])cc2)o1)N1CCCC(C(F)(F)F)C1 (stereo not given)	0	0	0	-	-
Cc1ccc(CC(=O)Nc2ccc(S(=O)(=O)Nc3nccc(C)n3)cc2)cc1	0	0	0	0	0
Cc1cccc(C(=O)NC(C(=O)Nc2cccc(S(=O)(=O)N3CCCC3)c2)C(C)C)c1 (stereo not given)	0	0	0	-	-
COc1ccc2c3c(n(C)c2c1)[C@@H](CO)N(C)CC31CCN(C(=O)Nc2cccc(F)c2)CC1	0	-	-	-	-
CC(C)[C@H]1C(=O)N[C@@H](c2cccc(Cl)c2)CC=CC[C@H](C)Oc2ccccc2C(=O)N1C (mixture of isomers)	0	-	-	-	-
Cc1ccc(-n2nnnc2C(=Cc2ccc(N(C)C)cc2)c2nnnn2-c2ccc(C)cc2)cc1	-	+	0	0	0
O=C(CNC(=O)c1ccc2c(c1)OCO2)N/N=C/c1cccc([N+](=O)[O-])c1	0	0	0	-	-
C[C@H](CO)N1C[C@H](C)[C@H](CN(C)C(=O)Nc2ccc3c(c2)OCO3)OCCCC[C@H](C)Oc2ccc(NC(=O)NC3CCCCC3)cc2C1=O	0	-	-	-	-
Cc1ccc(S(=O)(=O)Nc2ccc3c(c2)CC(=O)N([C@H](C)CO)C[C@H](C)[C@@H](CN(C)Cc2ccc4c(c2)OCO4)O3)cc1	0	-	-	-	-
COc1ccc(-c2ccc(C3[C@H]4CNC[C@@H]3N4CC3CCOCC3)cc2)cc1 (stereo not given in full)	0	-	-	-	-
CN1C(=O)c2cc(NC(=O)c3cccc(F)c3)ccc2OC[C@H]2O[C@H](CC(=O)Nc3ccccc3)CC[C@@H]21	0	-	-	-	-
CN1CCc2c(sc(/N=C/c3c[nH]c4ccccc34)c2C#N)C1	0	+	0	0	16.2
COc1ccc(C(=O)c2sc3nc(C)cc(-c4cccs4)c3c2N)cc1	?	0	0	-	-
Cc1noc(C)c1NC(=O)Nc1ccc2c(c1)C(=O)N([C@@H](C)CO)C[C@H](C)[C@@H](CN(C)C)OCCCC[C@@H](C)O2	0	-	-	-	-
COc1ccc(NC(=O)c2ccco2)cc1NC(=O)c1c(OC)cccc1OC	0	0	0	-	-
SMILES	XiGFP reactiv	Myeloid diff MLP	ABCB6 inh MLPCN	Myeloid diff CP1	GFP autofluor
Cc1cc(F)ccc1-c1cc(C(=O)NCc2cc(C(F)(F)F)cc(C(F)(F)F)c2)[nH]n1	0	0	0	-	-
Cc1ccc(S(=O)(=O)N2CCN(Cc3nc4sc(C)c(C)c4c(=O)[nH]3)CC2)cc1	-	0	0	-	-
CCCNS(=O)(=O)c1ccc(CCC(=O)NCc2ccc3c(c2)OCO3)cc1	-	0	0	-	-
Cc1nn(Cc2ccccc2)c(Cl)c1C(=O)OCc1nnc(-c2ccc(Cl)cc2)o1	-	+	0	0	0
CC(C)(C)OC(=O)N[C@H](C(=O)OC(C)(C)C)c1ccc2ccccc2c1	0	+	0	0	0
CCOC(=O)c1sc2nc3c(SCCC#N)cc(C(=O)c4cc(F)ccc4O)cn3c(=O)c2c1C	0	+	0	0	0
C[C@H](CO)N1C[C@H](C)[C@H](CN(C)Cc2ccccn2)Oc2ncc(-c3ccc(C#N)cc3)cc2C1=O	0	-	-	-	-
NS(=O)(=O)c1ccc(NC(=O)C2(c3ccccc3)CCCC2)cc1	0	0	0	-	-
C[C@H](CO)N1C[C@H](C)[C@@H](CN(C)S(C)(=O)=O)Oc2ccc(NC(=O)Cc3ccccc3)cc2CC1=O	0	-	-	-	-
CCOc1ccccc1N1CC(C(=O)N(Cc2nnc(-c3ccccc3Cl)o2)C2CC2)CC1=O (stereo not given)	0	0	0	-	-
CC(=O)Nc1cc(-c2cccc(C(=O)NCCN(C)C)c2)cn2c(-c3ccc(S(C)(=O)=O)cc3)cnc12	0	+	0	0	5.3
Cc1ccc(NS(=O)(=O)c2ccc(C(=O)N3CCN(c4ccccn4)CC3)cc2)cc1	-	0	0	-	-
